One test deals with Integrin alpha-V/beta-3 (Homo sapiens, UniProt P05106+P06756). Description: Binding affinity towards vitronectin receptor (AlphaV-beta3 integrin). The test is classed as protein-complex assay. In outline: (§1)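 Purified integrin (αvβ3; αIIbβ3) was bead-coupled overnight at 4 °C. Competitive electrochemiluminescent binding used Ru-labelled vitronectin for αvβ3 and Ru-labelled fibrinogen for αIIbβ3, in pH 7.5 Tris buffer with Ca2+, Mg2+, Mn2+, 1% BSA and 0.05% Tween-20, for 2 h at 25 °C. DMSO serial dilutions were used. Nonspecific binding was taken with excess unlabelled ligand or 5 mM EDTA. Ki came from a four-parameter fit, SD of ≥2 determinations.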
Integrin alpha-V/beta-3, sequence (P05106 27-788 limits assumed): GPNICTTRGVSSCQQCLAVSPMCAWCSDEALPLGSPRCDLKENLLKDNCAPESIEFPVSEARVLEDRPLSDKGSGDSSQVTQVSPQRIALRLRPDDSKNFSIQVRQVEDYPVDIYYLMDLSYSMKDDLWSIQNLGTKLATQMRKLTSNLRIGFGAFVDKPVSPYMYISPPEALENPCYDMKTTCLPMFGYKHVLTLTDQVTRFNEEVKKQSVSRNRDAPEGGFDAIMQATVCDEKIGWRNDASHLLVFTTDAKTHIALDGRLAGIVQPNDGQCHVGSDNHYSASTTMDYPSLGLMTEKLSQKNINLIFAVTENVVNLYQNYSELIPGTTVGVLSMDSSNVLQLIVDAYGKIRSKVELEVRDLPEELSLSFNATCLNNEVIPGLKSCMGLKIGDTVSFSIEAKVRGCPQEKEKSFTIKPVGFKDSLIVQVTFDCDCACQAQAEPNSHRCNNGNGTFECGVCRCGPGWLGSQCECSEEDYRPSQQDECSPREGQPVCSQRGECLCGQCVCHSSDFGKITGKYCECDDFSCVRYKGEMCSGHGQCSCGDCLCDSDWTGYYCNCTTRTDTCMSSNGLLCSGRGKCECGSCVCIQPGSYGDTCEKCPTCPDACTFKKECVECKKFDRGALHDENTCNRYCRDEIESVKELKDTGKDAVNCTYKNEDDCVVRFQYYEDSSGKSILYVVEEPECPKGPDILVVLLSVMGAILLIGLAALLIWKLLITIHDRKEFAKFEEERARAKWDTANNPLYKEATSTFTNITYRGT
Integrin alpha-V/beta-3, sequence (P06756 31-889 limits assumed): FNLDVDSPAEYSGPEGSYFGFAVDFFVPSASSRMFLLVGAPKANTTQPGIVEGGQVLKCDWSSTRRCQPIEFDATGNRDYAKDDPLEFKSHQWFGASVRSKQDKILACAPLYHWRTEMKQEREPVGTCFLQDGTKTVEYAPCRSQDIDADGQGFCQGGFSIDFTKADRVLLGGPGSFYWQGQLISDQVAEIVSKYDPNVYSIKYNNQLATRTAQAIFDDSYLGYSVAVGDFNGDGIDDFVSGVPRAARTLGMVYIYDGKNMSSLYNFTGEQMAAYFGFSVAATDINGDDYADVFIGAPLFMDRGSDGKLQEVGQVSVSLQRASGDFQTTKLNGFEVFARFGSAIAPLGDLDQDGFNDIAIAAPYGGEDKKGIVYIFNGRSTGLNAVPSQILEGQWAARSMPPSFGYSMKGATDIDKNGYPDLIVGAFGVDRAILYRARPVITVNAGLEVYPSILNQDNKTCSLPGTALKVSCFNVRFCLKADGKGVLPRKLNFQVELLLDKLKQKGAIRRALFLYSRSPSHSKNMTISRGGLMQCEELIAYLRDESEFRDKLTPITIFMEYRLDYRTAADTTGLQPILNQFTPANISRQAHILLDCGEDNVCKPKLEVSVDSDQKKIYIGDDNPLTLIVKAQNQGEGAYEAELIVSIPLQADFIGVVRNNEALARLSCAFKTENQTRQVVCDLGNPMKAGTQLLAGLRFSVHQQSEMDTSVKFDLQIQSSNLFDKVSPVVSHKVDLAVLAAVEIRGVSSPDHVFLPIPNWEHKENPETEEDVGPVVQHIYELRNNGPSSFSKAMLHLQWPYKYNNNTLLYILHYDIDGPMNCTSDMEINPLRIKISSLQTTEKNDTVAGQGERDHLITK
Integrin alpha-V/beta-3, sequence (P06756 891-1048 limits assumed): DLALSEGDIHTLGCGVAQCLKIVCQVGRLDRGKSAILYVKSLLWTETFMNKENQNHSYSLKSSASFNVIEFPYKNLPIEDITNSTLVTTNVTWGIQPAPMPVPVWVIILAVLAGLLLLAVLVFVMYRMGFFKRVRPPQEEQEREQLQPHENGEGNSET

Test [1] concerns the target Integrin alpha-IIb/beta-3 (Homo sapiens, UniProt P05106+P08514). Description: Affinity for alphaIIb-beta3 integrin. The test is classed as protein-complex assay. The gist of the method:
as §1

A value given as a limit tells only on which side of the number the result lay.

Among the data in ChEMBL document CHEMBL1149202, “N-Aryl-gamma-lactams as integrin alphavbeta3 antagonists” (Bioorg Med Chem Lett, 2004) are Ki values, retold here.

By Ki is commonly meant a dissociation constant, usually derived from enzyme kinetics or from competition with a known ligand. A high value points to lower affinity.

Integrin alpha-IIb/beta-3, sequence (P05106 27-788 limits assumed): as the sequence (P05106 27-788 limits assumed) above
Integrin alpha-IIb/beta-3, sequence (P08514 32-887 limits assumed): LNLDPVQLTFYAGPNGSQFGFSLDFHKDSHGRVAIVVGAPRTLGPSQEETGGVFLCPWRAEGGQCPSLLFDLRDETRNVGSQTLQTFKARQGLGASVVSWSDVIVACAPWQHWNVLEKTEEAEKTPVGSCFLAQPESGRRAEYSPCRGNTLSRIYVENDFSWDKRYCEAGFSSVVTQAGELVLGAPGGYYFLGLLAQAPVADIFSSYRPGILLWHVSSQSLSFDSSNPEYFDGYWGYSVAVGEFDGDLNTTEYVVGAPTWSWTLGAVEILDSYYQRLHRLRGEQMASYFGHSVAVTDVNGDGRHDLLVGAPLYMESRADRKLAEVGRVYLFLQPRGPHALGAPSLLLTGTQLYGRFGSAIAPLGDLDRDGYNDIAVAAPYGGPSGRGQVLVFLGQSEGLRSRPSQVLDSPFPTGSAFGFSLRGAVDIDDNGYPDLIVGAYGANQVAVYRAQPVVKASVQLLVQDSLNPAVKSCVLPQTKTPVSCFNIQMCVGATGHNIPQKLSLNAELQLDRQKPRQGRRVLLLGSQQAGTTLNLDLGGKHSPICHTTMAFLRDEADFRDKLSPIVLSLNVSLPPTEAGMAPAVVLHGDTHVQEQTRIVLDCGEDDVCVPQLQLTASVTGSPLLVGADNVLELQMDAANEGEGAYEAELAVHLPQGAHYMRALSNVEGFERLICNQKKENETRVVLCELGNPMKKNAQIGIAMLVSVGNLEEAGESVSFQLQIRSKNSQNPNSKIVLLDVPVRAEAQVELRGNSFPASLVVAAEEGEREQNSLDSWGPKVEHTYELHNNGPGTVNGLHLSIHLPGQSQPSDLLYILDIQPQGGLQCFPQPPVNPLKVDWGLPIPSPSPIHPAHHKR
Integrin alpha-IIb/beta-3, sequence (P08514 891-1039 limits assumed): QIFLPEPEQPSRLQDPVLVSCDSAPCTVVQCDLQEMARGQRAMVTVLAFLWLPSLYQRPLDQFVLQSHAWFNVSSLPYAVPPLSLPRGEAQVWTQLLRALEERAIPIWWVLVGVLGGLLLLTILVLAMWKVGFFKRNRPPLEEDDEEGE

Turning to `O=C(O)C[C@@H](NC(=O)[C@@H]1CC(=O)N(c2cccc(NC(=O)NCc3ccccc3)c2)C1)c1cccc(F)c1`, the Ki was 154 nM on Integrin alpha-V/beta-3 and > 25000 nM in test [1].

With `O=C(O)C[C@@H](NC(=O)[C@H]1CC(=O)N(c2cccc(NC(=O)NCc3ccccc3)c2)C1)c1cccc(F)c1`, the values for the Ki (at Integrin alpha-V/beta-3; in test [1]) were > 1000 nM and > 25000 nM, respectively.

As to `O=C(O)CC(NC(=O)C1CC(=O)N(c2cccc(NC3=NCCN3)c2)C1)c1cccnc1` (stereo not drawn), the inhibition constant (Ki) at Integrin alpha-V/beta-3 came out at 5.1 nM.

For `O=C(O)C[C@H](NC(=O)[C@H]1CC(=O)N(c2cccc(NC(=O)NCc3ccccc3)c2)C1)c1cccc(F)c1`, the Ki was > 1000 nM at Integrin alpha-V/beta-3 and > 25000 nM in test [1].

On Integrin alpha-V/beta-3, `O=C(O)CC(NC(=O)C1CC(=O)N(c2cc(NC3=NCCCN3)ccc2F)C1)c1ccc2c(c1)OCO2` (stereo not drawn) came in with a Ki of 0.5 nM.

For `O=C(O)C[C@H](NC(=O)[C@@H]1CC(=O)N(c2cccc(NC(=O)NCc3ccccc3)c2)C1)c1cccc(F)c1`, the figures for the Ki (at Integrin alpha-V/beta-3; in test [1]) were 10 nM and > 25000 nM, respectively.

As to `O=C(O)C[C@H](NC(=O)[C@@H]1CC(=O)N(c2cccc(NC3=NCCCN3)c2)C1)c1ccc2c(c1)OCO2`, the Ki was 0.1 nM at Integrin alpha-V/beta-3 and 2100 nM in test [1].

`O=C(O)CC(NC(=O)C1CC(=O)N(c2cccc(NC(=O)NCc3ccccc3)c2)C1)c1ccccc1` (stereo not drawn): the Ki at Integrin alpha-V/beta-3 stood at 70.9 nM.

`O=C(O)CC(NC(=O)C1CC(=O)N(c2cccc(NC(=O)NCc3ccccc3)c2)C1)c1cccc(F)c1` (stereo not drawn) yielded a Ki on Integrin alpha-V/beta-3 of 11.1 nM.

As to `O=C(O)C[C@@H](NC(=O)[C@@H]1CC(=O)N(c2cccc(NC3=NCCCN3)c2)C1)c1ccc2c(c1)OCO2`, the Ki at Integrin alpha-V/beta-3 was 7.3 nM; in test [1], > 25000 nM.

In turn, `N=C(N)Nc1cccc(N2CC(C(=O)NC(CC(=O)O)c3cccnc3)CC2=O)c1` (stereo not drawn) gave a Ki on Integrin alpha-V/beta-3 of 16.6 nM.

`O=C(O)CC(NC(=O)C1CC(=O)N(c2cccc(NC3=NCCCN3)c2)C1)c1ccc2c(c1)OCO2` (stereo not drawn): affinity at Integrin alpha-V/beta-3 was put at a Ki of 0.7 nM.

In the case of `NC(N)=Nc1ccc(F)c(N2CC(C(=O)NC(CC(=O)O)c3cccnc3)CC2=O)c1` (stereo not drawn), the inhibition constant Ki on Integrin alpha-V/beta-3 amounted to 2.9 nM.

`O=C(O)CC(NC(=O)C1CC(=O)N(c2cccc(NC(=O)NCc3ccccc3)c2)C1)c1ccc2c(c1)OCO2` (stereo not drawn) had a Ki on Integrin alpha-V/beta-3 of 2.4 nM.

In the case of `O=C(O)CC(NC(=O)C1CC(=O)N(c2cccc(NC(=O)NCc3ccccc3)c2)C1)c1cccnc1` (stereo not drawn), the affinity at Integrin alpha-V/beta-3, expressed as Ki, was 10.4 nM.

`O=C(O)CC(NC(=O)C1CC(=O)N(c2cccc(NC3=NCCCN3)c2)C1)c1cccnc1` (stereo not drawn): the inhibition constant (Ki) on Integrin alpha-V/beta-3 is 1.4 nM.

For the molecule `NC(N)=Nc1ccc(Cl)c(N2CC(C(=O)NC(CC(=O)O)c3cccnc3)CC2=O)c1` (stereo not drawn), the Ki on Integrin alpha-V/beta-3 was determined as 52.7 nM.
